The source of these data is ChEMBL document CHEMBL5329156, “Discovery and development of novel substituted monohydrazides as potent antifungal agents” (RSC Med Chem, 2023).

Holding throughout (type): functional
The subject of experiment [1] is Nakaseomyces glabratus. Description: Antifungal activity against Candida glabrata ATCC 2001 assessed as fungal growth inhibition by double dilution method. The gist of the method:
(§1)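 Broth microdilution after CLSI M27-A3/M38-A2 with minor changes. Single colony grown overnight in YPD at 35 °C, 200 rpm. Compound final range 0.06-31.3 µg/mL; incubated 48 h at 35 °C.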

For experiment [2], the system named is Nakaseomyces glabratus. Description: Antifungal activity against Candida glabrata ATCC 22019 assessed as fungal growth inhibition by double dilution method. The method in brief: as §1
Experiment [3] concerns Candida albicans. The experiment in a line: Antifungal activity against Candida albicans ATCC 64124 assessed as fungal growth inhibition by double dilution method. The gist of the method:
(§2)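 Broth microdilution after CLSI M27-A3/M38-A2 with minor modifications. A single colony was grown overnight in YPD at 35 °C with shaking at 200 rpm. Cells were mixed 1:1 with compound (final 0.06-31.3 µg/mL, from DMSO stocks) and incubated 48 h at 35 °C.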

The test system of experiment [4] is Aspergillus fumigatus. Description: Antifungal activity against Aspergillus fumigatus NRRL 163 assessed as fungal growth inhibition by double dilution method.
Experiment [5] deals with Candida albicans. Description: Antifungal activity against Candida albicans ATCC 10231 assessed as fungal growth inhibition by double dilution method. The method in brief:
as §1

The test system of experiment [6] is Candida albicans. The experiment in a line: Antifungal activity against itraconazole/fluconazole resistant Candida albicans ATCC MYA-1003 assessed as fungal growth inhibition by double dilution method. The gist of the method:
as §2

In experiment [7] the test system is Candida albicans. Description: Antifungal activity against itraconazole/fluconazole susceptible Candida albicans ATCC MYA-2876 assessed as fungal growth inhibition by double dilution method. The gist of the method:
as §2

Experiment [8] deals with Aspergillus fumigatus. The experiment in a line: Antifungal activity against Aspergillus fumigatus NRRL 5109 assessed as fungal growth inhibition by double dilution method.
The next experiment deals with Aspergillus nidulans. Description: Antifungal activity against Aspergillus nidulans ATCC 38163 assessed as fungal growth inhibition by double dilution method.
Experiment [9] deals with [Candida] auris. Description: Antifungal activity against Candida auris AR Bank # 0390 assessed as fungal growth inhibition by double dilution method. The conditions noted are these: Candidozyma auris. The gist of the method: as §1
The test system of experiment [10] is Candida albicans. The experiment in a line: Antifungal activity against itraconazole/fluconazole resistant Candida albicans ATCC 90819 assessed as fungal growth inhibition by double dilution method. The method in brief:
as §2

The next experiment concerns Pichia kudriavzevii. Description: Antifungal activity against Pichia kudriavzevii ATCC 6258 assessed as fungal growth inhibition by double dilution method. The gist of the method:
as §1

The next experiment concerns Aspergillus terreus. Description: Antifungal activity against Aspergillus terreus ATCC MYA-3633 assessed as fungal growth inhibition by double dilution method.
Experiment [11] concerns [Candida] auris. The experiment in a line: Antifungal activity against Candida auris AR Bank # 0384 assessed as fungal growth inhibition by double dilution method. The settings on record: Candidozyma auris. The method in brief:
as §1

A further experiment deals with Aspergillus flavus. The experiment in a line: Antifungal activity against Aspergillus flavus ATCC MYA-3631 assessed as fungal growth inhibition by double dilution method.
Experiment [12] deals with Candida albicans. The experiment in a line: Antifungal activity against itraconazole/fluconazole resistant Candida albicans ATCC MYA-1237 assessed as fungal growth inhibition by double dilution method. The gist of the method:
as §2

Experiment [13] deals with Aspergillus fumigatus. Description: Antifungal activity against Aspergillus fumigatus NRRL 6113 assessed as fungal growth inhibition by double dilution method.
The subject of another experiment is Cryptococcus neoformans. The experiment in a line: Antifungal activity against Cryptococcus neoformans ATCC MYA-895 assessed as fungal growth inhibition by double dilution method. The gist of the method: as §1
The test system of experiment [14] is Candida albicans. The experiment in a line: Antifungal activity against itraconazole/fluconazole susceptible Candida albicans ATCC MYA-2310 assessed as fungal growth inhibition by double dilution method. The method in brief:
as §2

Values after ≈ are worked out from the molar mass of the structure shown.

For `O=C(NNc1cccc(F)c1)c1ncc(F)cc1F`, the MIC was 31.3 µg/mL (≈ 117 µM) in the experiment with Nakaseomyces glabratus [1]; 1.95 µg/mL (≈ 7.3 µM) with Nakaseomyces glabratus [2]; 0.98 µg/mL (≈ 3.67 µM) with Candida albicans [3]; over 31.3 µg/mL in the experiment with Aspergillus fumigatus [4]; 0.24 µg/mL (≈ 0.898 µM) with Candida albicans [5]; 1.95 µg/mL (≈ 7.3 µM) in the experiment on Candida albicans [6]. In addition, the MIC in the experiment on Candida albicans [7] was 1.95 µg/mL (≈ 7.3 µM); with Aspergillus fumigatus [8] it was over 31.3 µg/mL; with Aspergillus nidulans, 0.98 µg/mL (≈ 3.67 µM); in experiment [Candida] auris [9], 1.95 µg/mL (≈ 7.3 µM); in the experiment on Candida albicans [10], 3.9 µg/mL (≈ 14.6 µM); in the experiment on Pichia kudriavzevii it was 0.24 µg/mL (≈ 0.898 µM). Also, the MIC is 3.9 µg/mL (≈ 14.6 µM) in the experiment on Aspergillus terreus; 1.95 µg/mL (≈ 7.3 µM) in experiment [Candida] auris [11]; over 31.3 µg/mL in the experiment with Aspergillus flavus; 3.9 µg/mL (≈ 14.6 µM) in the experiment on Candida albicans [12]; over 31.3 µg/mL in the experiment with Aspergillus fumigatus [13]; at most 0.06 µg/mL in the experiment on Cryptococcus neoformans. In addition, in the experiment on Candida albicans [14], the MIC was found to be 1.95 µg/mL (≈ 7.3 µM).
For the compound `COc1ccc(NNC(=O)c2cccc(F)n2)cc1`, the minimal inhibitory concentration (MIC) with Nakaseomyces glabratus [1] was 0.98 µg/mL (≈ 3.75 µM); in the experiment on Nakaseomyces glabratus [2], 7.8 µg/mL (≈ 29.9 µM); with Candida albicans [3], 1.95 µg/mL (≈ 7.46 µM); in the experiment with Aspergillus fumigatus [4], over 31.3 µg/mL; in the experiment with Candida albicans [5] it was 0.24 µg/mL (≈ 0.919 µM); in the experiment with Candida albicans [6] it was 0.98 µg/mL (≈ 3.75 µM). Also, the MIC with Candida albicans [7] is 0.98 µg/mL (≈ 3.75 µM); in the experiment on Aspergillus fumigatus [8], over 31.3 µg/mL; with Aspergillus nidulans, 1.95 µg/mL (≈ 7.46 µM); in [Candida] auris [9] it was 1.95 µg/mL (≈ 7.46 µM); in the experiment on Candida albicans [10], 1.95 µg/mL (≈ 7.46 µM); in the experiment with Pichia kudriavzevii, 0.49 µg/mL (≈ 1.88 µM). Moreover, the MIC in the experiment on Aspergillus terreus was 15.6 µg/mL (≈ 59.7 µM); in experiment [Candida] auris [11], 1.95 µg/mL (≈ 7.46 µM); in the experiment with Aspergillus flavus, over 31.3 µg/mL; in the experiment with Candida albicans [12], 0.98 µg/mL (≈ 3.75 µM); with Aspergillus fumigatus [13], 15.6 µg/mL (≈ 59.7 µM); in the experiment with Cryptococcus neoformans, 0.24 µg/mL (≈ 0.919 µM). Besides, the MIC in the experiment with Candida albicans [14] worked out at 0.98 µg/mL (≈ 3.75 µM).
With `O=C(NNc1ccc(F)cc1)c1cccc(F)n1`, the MIC in the experiment on Nakaseomyces glabratus [1] came out at 15.6 µg/mL (≈ 62.6 µM); with Nakaseomyces glabratus [2] it was 3.9 µg/mL (≈ 15.6 µM); in the experiment with Candida albicans [3], 0.98 µg/mL (≈ 3.93 µM); in the experiment on Aspergillus fumigatus [4], 31.3 µg/mL (≈ 126 µM); in the experiment with Candida albicans [5], 0.24 µg/mL (≈ 0.963 µM); in the experiment on Candida albicans [6], 0.98 µg/mL (≈ 3.93 µM). Moreover, the MIC in the experiment on Candida albicans [7] was determined as 1.95 µg/mL (≈ 7.82 µM); in the experiment with Aspergillus fumigatus [8], 15.6 µg/mL (≈ 62.6 µM); in the experiment on Aspergillus nidulans, 0.98 µg/mL (≈ 3.93 µM); in [Candida] auris [9], 0.98 µg/mL (≈ 3.93 µM); in the experiment on Candida albicans [10], 1.95 µg/mL (≈ 7.82 µM); in the experiment on Pichia kudriavzevii it was 0.49 µg/mL (≈ 1.97 µM). Further, the MIC in the experiment with Aspergillus terreus turned out to be 1.95 µg/mL (≈ 7.82 µM); in experiment [Candida] auris [11], 1.95 µg/mL (≈ 7.82 µM); in the experiment with Aspergillus flavus, 7.8 µg/mL (≈ 31.3 µM); in the experiment on Candida albicans [12] it was 1.95 µg/mL (≈ 7.82 µM); in the experiment with Aspergillus fumigatus [13], 15.6 µg/mL (≈ 62.6 µM); with Cryptococcus neoformans it was 0.49 µg/mL (≈ 1.97 µM). Further, the MIC in the experiment with Candida albicans [14] turned out to be 3.9 µg/mL (≈ 15.6 µM).
Turning to `O=C(NNc1cccc(F)c1)c1ccc(Br)cn1`, the MIC with Nakaseomyces glabratus [1] is over 31.3 µg/mL; with Nakaseomyces glabratus [2], 7.8 µg/mL (≈ 25.2 µM); in the experiment with Candida albicans [3], 0.49 µg/mL (≈ 1.58 µM); in the experiment with Aspergillus fumigatus [4], over 31.3 µg/mL; in the experiment with Candida albicans [5] it was 0.49 µg/mL (≈ 1.58 µM); in the experiment on Candida albicans [6], 0.98 µg/mL (≈ 3.16 µM). Moreover, the MIC in the experiment with Candida albicans [7] is 1.95 µg/mL (≈ 6.29 µM); with Aspergillus fumigatus [8], over 31.3 µg/mL; in the experiment on Aspergillus nidulans it was 1.95 µg/mL (≈ 6.29 µM); in experiment [Candida] auris [9], 1.95 µg/mL (≈ 6.29 µM); in the experiment with Candida albicans [10], 3.9 µg/mL (≈ 12.6 µM); in the experiment with Pichia kudriavzevii, 0.24 µg/mL (≈ 0.774 µM). Besides, the MIC with Aspergillus terreus was 0.98 µg/mL (≈ 3.16 µM); in experiment [Candida] auris [11], 1.95 µg/mL (≈ 6.29 µM); in the experiment on Aspergillus flavus, 15.6 µg/mL (≈ 50.3 µM); in the experiment on Candida albicans [12], 3.9 µg/mL (≈ 12.6 µM); with Aspergillus fumigatus [13] it was over 31.3 µg/mL; with Cryptococcus neoformans, 0.06 µg/mL (≈ 0.193 µM). The MIC in the experiment with Candida albicans [14] amounted to 3.9 µg/mL (≈ 12.6 µM).
With `O=C(NNc1ccc(F)cc1)c1ccc(F)cc1F`, the MIC with Nakaseomyces glabratus [1] is 7.8 µg/mL (≈ 29.3 µM); in the experiment with Nakaseomyces glabratus [2], 15.6 µg/mL (≈ 58.6 µM); with Candida albicans [3], 7.8 µg/mL (≈ 29.3 µM); in the experiment on Aspergillus fumigatus [4] it was over 31.3 µg/mL; with Candida albicans [5], 0.49 µg/mL (≈ 1.84 µM); in the experiment with Candida albicans [6] it was 1.95 µg/mL (≈ 7.32 µM). Further, the MIC in the experiment with Candida albicans [7] is 7.8 µg/mL (≈ 29.3 µM); in the experiment on Aspergillus fumigatus [8], over 31.3 µg/mL; with Aspergillus nidulans, 3.9 µg/mL (≈ 14.6 µM); in [Candida] auris [9], 1.95 µg/mL (≈ 7.32 µM); in the experiment with Candida albicans [10], 1.95 µg/mL (≈ 7.32 µM); in the experiment with Pichia kudriavzevii, 1.95 µg/mL (≈ 7.32 µM). The MIC with Aspergillus terreus was 3.9 µg/mL (≈ 14.6 µM); in experiment [Candida] auris [11], 1.95 µg/mL (≈ 7.32 µM); in the experiment with Aspergillus flavus, over 31.3 µg/mL; with Candida albicans [12], 1.95 µg/mL (≈ 7.32 µM); in the experiment with Aspergillus fumigatus [13], over 31.3 µg/mL; in the experiment with Cryptococcus neoformans, 0.49 µg/mL (≈ 1.84 µM). In the experiment on Candida albicans [14], the MIC amounted to 3.9 µg/mL (≈ 14.6 µM).
On to `COc1cccc(NNC(=O)c2cccc(Br)n2)c1`, for which the minimal inhibitory concentration (MIC) was 7.8 µg/mL (≈ 24.2 µM) with Nakaseomyces glabratus [1]; 0.98 µg/mL (≈ 3.04 µM) with Nakaseomyces glabratus [2]; 3.9 µg/mL (≈ 12.1 µM) with Candida albicans [3]; over 31.3 µg/mL in the experiment with Aspergillus fumigatus [4]; 1.95 µg/mL (≈ 6.05 µM) with Candida albicans [5]; 3.9 µg/mL (≈ 12.1 µM) in the experiment with Candida albicans [6]. Moreover, the MIC turned out to be 0.49 µg/mL (≈ 1.52 µM) with Candida albicans [7]; 31.3 µg/mL (≈ 97.2 µM) with Aspergillus fumigatus [8]; 3.9 µg/mL (≈ 12.1 µM) in the experiment with Aspergillus nidulans; 1.95 µg/mL (≈ 6.05 µM) in [Candida] auris [9]; 1.95 µg/mL (≈ 6.05 µM) with Candida albicans [10]; 0.24 µg/mL (≈ 0.745 µM) in the experiment with Pichia kudriavzevii. In addition, the MIC is 1.95 µg/mL (≈ 6.05 µM) with Aspergillus terreus; 0.98 µg/mL (≈ 3.04 µM) in experiment [Candida] auris [11]; over 31.3 µg/mL with Aspergillus flavus; 0.98 µg/mL (≈ 3.04 µM) in the experiment with Candida albicans [12]; over 31.3 µg/mL in the experiment with Aspergillus fumigatus [13]; 0.98 µg/mL (≈ 3.04 µM) in the experiment with Cryptococcus neoformans. The MIC with Candida albicans [14] turned out to be 7.8 µg/mL (≈ 24.2 µM).
